Legend:
[1] = target: Cannabinoid receptor 2 (Mus musculus, UniProt P47936); test: Displacement of [3H]CP-55,940 from mouse CB2 receptor expressed in CHO cell membranes
Summary of the method: (§1)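 Membranes from CHO cells expressing human or murine CB2 were incubated with [3H]CP-55,940 in 50 mM Tris, 5 mM MgCl2, 2.5 mM EGTA, 0.1% fatty-acid-free BSA, pH 7.4, 1 h at 30 °C with shaking. Reaction stopped by filtration through PEI-coated GF/B. Ki from nonlinear regression using saturation-derived Kd. Ten concentrations in triplicate.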

[2] = target: Cannabinoid receptor 1 (Homo sapiens, UniProt P21554); test: Activity at human CB1 receptor expressed in CHO cells assessed as cAMP accumulation incubated for 30 mins by time-resolved FRET assay; format: functional, cell-based
Chain of Cannabinoid receptor 1 (P21554 whole entry, looked up): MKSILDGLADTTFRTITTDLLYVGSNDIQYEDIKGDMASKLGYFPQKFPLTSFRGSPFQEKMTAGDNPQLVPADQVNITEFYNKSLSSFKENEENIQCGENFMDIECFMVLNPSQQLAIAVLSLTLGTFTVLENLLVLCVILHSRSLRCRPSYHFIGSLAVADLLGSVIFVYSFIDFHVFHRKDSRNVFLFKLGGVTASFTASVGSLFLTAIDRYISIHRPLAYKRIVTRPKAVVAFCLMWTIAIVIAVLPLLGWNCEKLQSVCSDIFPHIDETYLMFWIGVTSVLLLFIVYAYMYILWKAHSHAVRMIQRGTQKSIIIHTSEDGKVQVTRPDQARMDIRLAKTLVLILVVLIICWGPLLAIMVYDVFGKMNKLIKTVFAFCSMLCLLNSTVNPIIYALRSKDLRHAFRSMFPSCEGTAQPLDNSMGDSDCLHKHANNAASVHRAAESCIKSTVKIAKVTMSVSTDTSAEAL
Summary of the method: (§2)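 CHO cells expressing human CB1 or CB2 were seeded 1 day before in DMEM/HT supplement/10% FCS. Medium was replaced with Krebs Ringer bicarbonate buffer containing 1 mM IBMX, 30 min at 30 °C, then compound added for 30 min at 30 °C. cAMP was read by time-resolved FRET (cAMP-Nano-TRF kit) against a standard curve from 10 μM to 0.13 nM. Ten concentrations in triplicate, single experiment.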

[3] = target: T1, Cannabinoid receptor 2 (Homo sapiens, UniProt P34972); test: Displacement of [3H]CP-55,940 from human CB2 receptor expressed in CHO cell membranes; summary of the method: as §1
T1 sequence (P34972 whole entry): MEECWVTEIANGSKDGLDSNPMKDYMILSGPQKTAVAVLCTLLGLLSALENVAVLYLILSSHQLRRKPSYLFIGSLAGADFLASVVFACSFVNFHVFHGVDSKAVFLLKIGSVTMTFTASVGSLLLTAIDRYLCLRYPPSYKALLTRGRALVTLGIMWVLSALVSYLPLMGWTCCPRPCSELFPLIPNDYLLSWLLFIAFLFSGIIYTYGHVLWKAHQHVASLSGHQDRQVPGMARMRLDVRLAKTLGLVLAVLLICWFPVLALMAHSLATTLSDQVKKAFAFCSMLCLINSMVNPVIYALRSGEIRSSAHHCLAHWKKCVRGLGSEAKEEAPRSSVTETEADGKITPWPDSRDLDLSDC

[4] = target: T1, Cannabinoid receptor 2; test: Activity at human CB2 receptor expressed in CHO cells assessed as cAMP accumulation incubated for 30 mins by time-resolved FRET assay; format: functional, cell-based; summary of the method: as §2
[5] = Lipophilicity, log D of the compound in n-octanol/phosphate buffer pH 7.4 by shake flask method; format: physicochemical
[6] = tested on: CHO; test: Selectivity index, ratio of EC50 for human CB1 receptor expressed in CHO cells to EC50 for human CB2 receptor expressed in CHO cells; format: cell-based
[7] = Substrate activity at P-gp (unknown origin); format: ADME; details: human

Chain of Cannabinoid receptor 2 (Mus musculus, UniProt P47936) (P47936 whole entry): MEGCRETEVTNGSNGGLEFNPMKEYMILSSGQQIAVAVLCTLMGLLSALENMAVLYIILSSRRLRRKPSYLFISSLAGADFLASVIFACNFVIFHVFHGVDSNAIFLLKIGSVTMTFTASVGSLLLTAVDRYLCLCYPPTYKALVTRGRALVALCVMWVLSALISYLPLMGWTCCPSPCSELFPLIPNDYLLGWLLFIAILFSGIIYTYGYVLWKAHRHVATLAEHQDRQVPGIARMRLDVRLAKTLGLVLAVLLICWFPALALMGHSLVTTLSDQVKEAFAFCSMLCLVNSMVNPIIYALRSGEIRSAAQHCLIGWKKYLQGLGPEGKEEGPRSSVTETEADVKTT

| SMILES | Ki [1] | EC50 [2] | Ki [3] | EC50 [4] | logD [5] | Ratio EC50 [6] | Ratio EC50 ([6]; tested as the 11C-labelled form) | Activity [7] |
| --- | --- | --- | --- | --- | --- | --- | --- | --- |
| CCOCCOCC(C)(C)c1cc(NC(=O)c2ccc(C3CCCC3)c(OCC3CC3)n2)on1 | 11.7 nM | > 10000 nM | 264 nM | – | – | – | – | – |
| COC1CN(c2ccc(C(=O)NC(C)(C)Cc3nnc(-c4ccc(F)cc4)o3)nc2OCC2CC2)C1 | 504 nM | > 10000 nM | 466 nM | 1810 nM | – | – | – | – |
| COC1CN(c2ccc(C(=O)NC3(CC(N)=O)COC3)nc2OCC2CC2)C1 | 3110 nM | > 10000 nM | 1020 nM | – | 1.7 | – | – | – |
| CCC(CC)(NC(=O)c1ccc(N2CC(F)(F)C2)c(OCC2CC2)n1)C(=O)NCCF | 403 nM | > 10000 nM | 774 nM | 27 nM | – | – | – | – |
| CCOC(=O)C(CC)(CC)NC(=O)c1ccc(N2CC(OC)C2)c(OCC2CC2)n1 | 1.8 nM | > 10000 nM | 2.5 nM | 4.4 nM | – | > 1000 | 150 | – |
| CC(C)(NC(=O)c1ccc(N2CC(F)(F)C2)c(OCC2CC2)n1)c1nnc(-c2cccnc2)o1 | > 10000 nM | > 10000 nM | > 10000 nM | 396 nM | – | – | – | – |
| COC1CN(c2ccc(C(=O)NCC3(O)CCCCC3)nc2OCC2CC2)C1 | 2230 nM | > 10000 nM | 2870 nM | – | – | – | – | – |
| COC1CN(c2ccc(C(=O)NC(C)(C)Cc3nnc(C4CCC4)o3)nc2OCC2CC2)C1 | – | > 10000 nM | – | 4010 nM | 3.37 | – | – | – |
| CC(C)(NC(=O)c1ccc(N2CC(F)(F)C2)c(OCC2CC2)n1)c1nnc(-c2ccccc2)o1 | > 10000 nM | > 10000 nM | 3960 nM | > 10000 nM | – | – | – | – |
| CCC(CC)(NC(=O)c1ccc(N2CC(OC)C2)c(OCC2CC2)n1)C(=O)N1CC(F)C1 | 6.9 nM | > 10000 nM | 18.3 nM | 4.4 nM | 3.25 | > 1000 | – | Active |

Source: ChEMBL document CHEMBL3580634, “Discovery of a high affinity and selective pyridine analog as a potential positron emission tomography imaging agent for cannabinoid type 2 receptor” (J Med Chem, 2015)
